Screens deposited in PubChem BioAssay by several laboratories.
In the library only some 2.7% were active in any assay of this set; here they are far more common.
MC4R antag cAMP: antagonists of human melanocortin 4 receptor (MC4R); P32245; inhibition, % at 6.5 µM; MC4R-expressing cells, MTII-stimulated cAMP, LANCE TR-FRET; 360,000 tested, 0.48% active;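 active means inhibition above its plate's cutoff, the mean of tested wells on that plate plus 3 SD, cut at about 29% in these data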;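 further: 0% = Melanotan II alone and 100% = Melanotan II plus saturating MCL0020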
Target sequence (P32245 whole entry, looked up): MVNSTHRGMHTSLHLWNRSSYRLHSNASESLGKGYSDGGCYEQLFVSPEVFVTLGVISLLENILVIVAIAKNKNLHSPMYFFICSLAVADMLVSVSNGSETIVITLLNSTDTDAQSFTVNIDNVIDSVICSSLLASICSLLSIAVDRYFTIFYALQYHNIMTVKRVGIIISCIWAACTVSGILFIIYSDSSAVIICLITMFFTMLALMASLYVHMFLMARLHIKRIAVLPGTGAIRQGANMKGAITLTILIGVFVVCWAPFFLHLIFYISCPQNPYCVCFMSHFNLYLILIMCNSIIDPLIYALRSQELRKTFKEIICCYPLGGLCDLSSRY
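Test system: U2OS cells stably expressing human melanocortin 4 receptor (MC4R); also added: Melanotan II challenge; compound: 6.5 µM single dose; timing: 30-min compound preincubation, 1-h Melanotan II challenge, 1-h detection, room temperature; signal: Eu-cAMP/anti-cAMP TR-FRET, emission 671 nm; repeats: one well per compound, no replicates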
NR2E3 ag-1: agonists of human nuclear receptor NR2E3; 320,000 tested, 0.12% active; inhibition of corepressor binding, % at 4.78 µM; AID 2300; GST-NR2E3/biotin-RetCOR TR-FRET, 1536-well; Q9Y5X4;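 active means percent inhibition above the cutoff of mean plus 3 SD of all tested compounds, set per screening campaign, cut at about 20% in these data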;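 further: 0% = DMSO wells and 100% = biotin wells as full block of FRET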
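system = GST-tagged NR2E3 plus biotinylated RetCOR corepressor | input = 1.35 nM GST-NR2E3 | also added = 7 nM biotin-RetCOR | schedule = 5 h incubation at 4 °C | measured by = TR-FRET with europium anti-GST and streptavidin-D2, 340 nm excitation | read-out = percent loss of FRET ratio relative to control wells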
PG9 Ab binder: binds the HIV-1 gp120 antibody PG9; inhibition, % at 6.7 µM; 360,000 tested, 0.43% active; TR-FRET gp120-PG9 antibody binding; AID 624416; in the data active means inhibition above about 8.5%
NR1D1 modulator: Rev-erb alpha (human) modulation; P20393; Rev-erbα–FITC-DNA binding, fluorescence polarization, 90 min; activity, % at 10 µM; 370,000 tested, 0.79% active;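 active means activity above about 14%, limit read from the data; passing the limit was not always enough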;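 further: 0% = DMSO wells with 35 nM protein and 100% = DMSO wells with 750 nM protein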
MC4R barr agon: human MC4R agonism via beta-arrestin; 360,000 tested, 0.98% active; U2OS MC4R beta-arrestin complementation, luminescence; percent of melanotan II response, DMSO zero; activation, % at 8.9 µM; AID 540308;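 active means activation above a per-plate cutoff, the mean activation of sample wells on that plate plus 3 SD, cut at about 8% in these data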
NR2E3 ag-2: agonists of human NR2E3 nuclear receptor; inhibition of corepressor binding, % at 3.98 µM; CHO-S Gal4-NCOR/VP16-NR2E3 two-hybrid, luciferase; 360,000 tested, 0.35% active;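 active means inhibition above the mean of all tested compounds plus 3 SD, cut at about 70% in these data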;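 further: 0% = DMSO with NR2E3 transfected cells and 100% = cells lacking NR2E3 construct; higher means lower luciferase signal from less NR2E3 corepressor binding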
MC4R barr conf: human MC4R beta-arrestin agonism confirmation; AID 602192; activation, % at 8.9 µM; U2OS MC4R beta-arrestin recruitment, luminescence; scaled DMSO 0%, Melanotan II 100%; 2,400 tested, 31% active; shares compounds with MC4R barr agon;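 active means mean activation across replicates above the hit cutoff set in the earlier primary screen, cut at about 8% in these data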
MOR DOR agonist: activates mu-delta opioid heterodimer, MC4R agonist counter-screen. shares compounds with MC4R barr agon. AID 602194. U2OS PathHunter beta-arrestin, beta-gal luminescence; percent of deltorphin B response, DMSO zero. 2,400 tested, 5.8% active. activation, % at 9.2 µM;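 active means mean activation across replicates exceeds the hit threshold derived in the earlier primary screen, cut at about 18% in these data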;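 further: 100% = deltorphin B at 0.9 µM final and 0% = DMSO alone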
The depositor's hits bear a star; . = no result given.

SMILES	MC4R antag cAMP	NR2E3 ag-1	PG9 Ab binder	NR1D1 modulator	MC4R barr agon	NR2E3 ag-2	MC4R barr conf	MOR DOR agonist
CCCCCCC[C@@H](C/C=C/CCC(=O)N(C)C/C(=C/Cl)C/C(=C\C(=O)N1CC(OC)=CC1=O)OC)OC	24	.	-1	-5	-2	14	.	.
C=CC[C@@H](CC(=O)N[C@@H](CO)Cc1ccccc1)C(=O)N[C@@H](COC(=O)[C@@H](CC=C)CC(=O)OC(C)(C)C)Cc1c[nH]c2ccccc12	9	.	0	0	15*	-11	3	5
CCOC(=O)c1cnc(-n2nc(C)cc2C)nc1Oc1ccccc1F	12	3	-2	-1	1	-27	.	.
c1ccc(COc2cccc(-c3cc4nc(NCCN5CCOCC5)ccn4n3)c2)cc1	3	.	2	0	0	14	.	.
COc1cccc(COC(=O)c2ccc3c(c2)NC(=O)C(C)S3)c1OC (centres undefined)	2	3	0	6	19*	-2	3	9
COc1ccccc1C(=O)NC(=S)Nc1ccc(NC(=O)c2ccco2)cc1	2	1	2	-5	11*	-8	3	4
CCOC(=O)C1(C)CCN1C(=O)c1cccc2ccccc12 (centres undefined)	2	.	0	-7	-1	12	.	.
O=C(CSc1nc2ccccc2nc1N1CCCC1)Nc1ccc(Cl)cc1	5	2	-1	0	1	-57	.	.
CCOC(=O)Cc1c(C)nc2c(-c3cccc(Br)c3)cnn2c1C	21	1	-2	4	0	-8	.	.
Cc1nn(Cc2ccc(F)cc2)c2sc(C(=O)Nc3nccs3)cc12	3	-1	16*	12	13*	-2	2	5
N#CCCN(C(=O)CSc1nc2nc(-c3cccs3)cc(C(F)(F)F)c2c(=O)[nH]1)c1ccccc1	10	1	4	19	0	-18	.	.
CCN1CCN(Cc2ccc(NC(=O)c3cc(NC(=O)C(=O)c4c[nH]c5ccccc45)cc(OC)c3)cc2C(F)(F)F)CC1	3	1	-1	0	24*	-7	22*	9
O=C(C1=C[C@H](c2ccc(C(F)(F)F)cc2)C[C@H](OCCCCO)O1)N1CCOCC1	8	1	-2	-1	-1	-17	.	.
C/C(=N\Nc1ccc(S(N)(=O)=O)cc1[N+](=O)[O-])c1ccc2c(c1)OCO2	11	.	-2	-13	13*	18	4	5
Cc1c(P(=S)(c2ccccc2)c2ccccc2)[n+]2ccccc2n1C/C=C/c1ccccc1	15	.	1	0	15*	-15	6	37*
COc1cc(OC)cc(C(=O)NCCCNC(=O)c2ccccn2)c1	1	2	-1	-4	0	-6	.	.
Cc1ccc(NC(=O)CSc2nnc3c(n2)[nH]c2ccccc23)cc1	17	2	1	0	-1	-1	.	.
O=C(COC(=O)c1ccccc1O)Nc1cccc2ccccc12	-2	4	1	-2	12*	36	1	2
CCCCOc1ccc(C(=O)N/C(=C\c2cccc([N+](=O)[O-])c2)C(=O)OCc2ccco2)cc1	10	-2	1	2	20*	-27	-1	2
CCOC(=O)c1c(NC(=O)C2COc3ccccc3O2)sc2c1CCN(Cc1ccccc1)C2 (centres undefined)	2	3	-1	0	0	-3	.	.
CCOC(=O)C1=C(c2ccccc2)NC(N)=NC1c1ccc(OCc2ccc(C(=O)OC)cc2)cc1 (centres undefined)	13	1	-2	-1	14*	-2	6	9
CCn1c(CC(=O)Nc2ccc(C)c(Cl)c2)nnc1SCCOc1ccc(OC)cc1	-5	3	-2	6	11*	8	0	7
O=S(=O)(Nc1cccc(Cl)c1)c1ccc(-n2cccn2)cc1	-1	3	1	2	3	-1	.	.
CCCn1c(=S)[nH]c2cc(C(=O)N3CCc4ccccc4C3)ccc2c1=O	9	6	-1	1	12*	-2	-3	3
COC(=O)c1cc(Cl)c(NC(=O)c2ccc(C(C)(C)C)cc2)cc1OC	11	-1	0	-4	0	-65	.	.
